Columns and labels:
[1] = molecular target: Bromodomain-containing protein 4 (Homo sapiens, UniProt O60885); experiment: Binding affinity to BRD4 BD2 (E352 to M457 residues) (unknown origin) expressed in Escherichia coli BL21 (DE3) after 1 hr by Alexa-647-conjugated probe based TR-FRET assay
OPM-2 [2] = experiment: Antitumor activity against human OPM2 cells xenografted in SCID-Beige mouse assessed as tumor growth inhibition at 150 mg/kg, po qd for 21 days measured twice per week during compound dosing relative to control; type: functional; conditions: OPM-2, po, 504 h, read-out: TGI
[3] = molecular target: Bromodomain adjacent to zinc finger domain protein 2B (Homo sapiens, UniProt Q9UIF8); experiment: Inhibition of human BAZ2B (S2054 to S2168 residues) expressed in bacterial expression system by BROMOscan assay
Mus musculus [4] = experiment: Toxicity in SCID-Beige mouse assessed as body weight loss at 150 mg/kg, po qd for 21 days measured during compound dosing relative to control; type: organism-based; conditions: in vivo, 504 h
CREB-binding protein = CREB-binding protein (Homo sapiens, UniProt Q92793); experiment: Inhibition of human CREBBP (R1081 to G1197 residues) expressed in bacterial expression system by BROMOscan assay
[5] = molecular target: Bromodomain-containing protein 1 (Homo sapiens, UniProt O95696); experiment: Inhibition of human BRD1 (E556 to A688 residues) expressed in bacterial expression system by BROMOscan assay
[6] = molecular target: SWI/SNF-related matrix-associated actin-dependent regulator of chromatin subfamily A member 2 (Homo sapiens, UniProt P51531); experiment: Inhibition of human SMARCA2 (S1377 to Q1486 residues) expressed in bacterial expression system by BROMOscan assay
Protein polybromo-1 = Protein polybromo-1 (Homo sapiens, UniProt Q86U86); experiment: Inhibition of human PBRM1 bromodomain 5 (S645 to D766 residues) expressed in bacterial expression system by BROMOscan assay
Sequence of Protein polybromo-1 (Q86U86 whole entry, the tested form may be a part): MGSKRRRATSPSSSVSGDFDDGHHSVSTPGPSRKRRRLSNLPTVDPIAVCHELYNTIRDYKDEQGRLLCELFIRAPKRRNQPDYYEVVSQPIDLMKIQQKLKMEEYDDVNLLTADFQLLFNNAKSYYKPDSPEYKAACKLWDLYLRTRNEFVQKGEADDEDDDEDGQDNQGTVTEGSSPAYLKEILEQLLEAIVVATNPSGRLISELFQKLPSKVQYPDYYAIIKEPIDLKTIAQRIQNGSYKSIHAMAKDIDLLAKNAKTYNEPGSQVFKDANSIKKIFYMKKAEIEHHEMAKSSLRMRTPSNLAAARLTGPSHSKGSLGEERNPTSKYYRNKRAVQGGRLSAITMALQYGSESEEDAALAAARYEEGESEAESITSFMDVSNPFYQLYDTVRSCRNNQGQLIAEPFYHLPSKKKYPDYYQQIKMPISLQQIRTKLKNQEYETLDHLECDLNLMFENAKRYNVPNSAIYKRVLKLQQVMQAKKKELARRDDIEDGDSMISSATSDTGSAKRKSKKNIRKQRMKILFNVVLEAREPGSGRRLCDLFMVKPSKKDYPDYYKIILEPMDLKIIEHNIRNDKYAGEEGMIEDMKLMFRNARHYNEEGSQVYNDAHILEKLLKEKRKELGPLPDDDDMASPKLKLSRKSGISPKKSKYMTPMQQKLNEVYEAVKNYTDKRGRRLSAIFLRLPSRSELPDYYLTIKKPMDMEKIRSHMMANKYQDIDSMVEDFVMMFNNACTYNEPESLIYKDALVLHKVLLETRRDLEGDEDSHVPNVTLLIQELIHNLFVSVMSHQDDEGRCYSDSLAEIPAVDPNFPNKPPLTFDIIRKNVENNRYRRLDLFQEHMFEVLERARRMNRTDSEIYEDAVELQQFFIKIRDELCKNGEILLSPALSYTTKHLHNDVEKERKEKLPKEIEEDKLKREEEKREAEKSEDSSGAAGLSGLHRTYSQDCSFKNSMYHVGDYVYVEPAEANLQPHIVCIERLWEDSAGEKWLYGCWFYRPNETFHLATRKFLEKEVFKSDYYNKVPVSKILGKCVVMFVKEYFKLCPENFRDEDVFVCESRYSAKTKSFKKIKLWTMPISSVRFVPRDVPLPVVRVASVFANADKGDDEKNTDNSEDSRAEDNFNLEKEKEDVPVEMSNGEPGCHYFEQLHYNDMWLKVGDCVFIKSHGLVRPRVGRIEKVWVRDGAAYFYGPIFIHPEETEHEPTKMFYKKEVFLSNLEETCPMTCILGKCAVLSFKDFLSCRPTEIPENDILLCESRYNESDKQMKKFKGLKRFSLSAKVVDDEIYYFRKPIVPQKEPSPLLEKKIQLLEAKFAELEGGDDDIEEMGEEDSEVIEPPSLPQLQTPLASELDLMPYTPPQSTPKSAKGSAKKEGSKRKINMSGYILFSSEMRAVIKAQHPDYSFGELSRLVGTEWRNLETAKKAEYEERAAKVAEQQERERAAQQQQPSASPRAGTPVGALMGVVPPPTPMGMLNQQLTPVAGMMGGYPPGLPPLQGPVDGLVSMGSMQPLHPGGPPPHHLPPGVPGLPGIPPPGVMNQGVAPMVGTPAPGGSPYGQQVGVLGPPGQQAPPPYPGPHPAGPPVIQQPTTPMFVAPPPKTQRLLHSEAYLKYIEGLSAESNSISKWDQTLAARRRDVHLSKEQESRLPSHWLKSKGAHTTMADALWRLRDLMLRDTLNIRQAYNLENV

OPM-2 [7] = experiment: Antitumor activity against human OPM2 cells xenografted in SCID-Beige mouse assessed as tumor growth inhibition at 100 mg/kg, po bid for 14 days measured twice per week during compound dosing relative to control; type: functional; conditions: OPM-2, po, 336 h, read-out: TGI
OPM-2 [8] = experiment: Antitumor activity against human OPM2 cells xenografted in SCID-Beige mouse assessed as tumor growth inhibition at 100 mg/kg, po qd for 14 days measured twice per week during compound dosing relative to control; type: functional; conditions: OPM-2, po, 336 h, read-out: TGI
Outline: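 OPM-2 multiple myeloma xenografts in mice dosed orally over 14 days. Either once daily at 100 mg/kg or twice daily at 50 mg/kg ×2, the same total dose. Tumor growth inhibition was calculated over the treatment period. Mean ± SE, n = 10 per group.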

[9] = molecular target: Histone acetyltransferase KAT2A (Homo sapiens, UniProt Q92830); experiment: Inhibition of human GCN5L2 (E726 to K837 residues) expressed in bacterial expression system by BROMOscan assay
[10] = molecular target: SWI/SNF-related matrix-associated actin-dependent regulator of chromatin subfamily A member 4 (Homo sapiens, UniProt P51532); experiment: Inhibition of human SMARCA4 (A1448 to S1575 residues) expressed in bacterial expression system by BROMOscan assay
[11] = molecular target: Chromatin remodeling regulator CECR2 (Homo sapiens, UniProt Q9BXF3); experiment: Inhibition of human CECR2 (P423 to D543 residues) expressed in bacterial expression system by BROMOscan assay
[12] = Toxicity in po dosed SCID-Beige mouse administered once daily; type: organism-based; conditions: in vivo
Outline: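 Oral once-daily dosing in mice bearing OPM-2 multiple myeloma xenografts. Tolerability was judged from mean body-weight loss over the course of the study.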

[13] = molecular target: Bromodomain-containing protein 9 (Homo sapiens) (UniProt Q9H8M2); experiment: Inhibition of human BRD9 isoform 1 (R130 to V259 residues) expressed in bacterial expression system at 1 uM by BROMOscan assay relative to control
Sequence of Bromodomain-containing protein 9 (Homo sapiens) (Q9H8M2 whole entry, the tested form may be a part, canonical isoform): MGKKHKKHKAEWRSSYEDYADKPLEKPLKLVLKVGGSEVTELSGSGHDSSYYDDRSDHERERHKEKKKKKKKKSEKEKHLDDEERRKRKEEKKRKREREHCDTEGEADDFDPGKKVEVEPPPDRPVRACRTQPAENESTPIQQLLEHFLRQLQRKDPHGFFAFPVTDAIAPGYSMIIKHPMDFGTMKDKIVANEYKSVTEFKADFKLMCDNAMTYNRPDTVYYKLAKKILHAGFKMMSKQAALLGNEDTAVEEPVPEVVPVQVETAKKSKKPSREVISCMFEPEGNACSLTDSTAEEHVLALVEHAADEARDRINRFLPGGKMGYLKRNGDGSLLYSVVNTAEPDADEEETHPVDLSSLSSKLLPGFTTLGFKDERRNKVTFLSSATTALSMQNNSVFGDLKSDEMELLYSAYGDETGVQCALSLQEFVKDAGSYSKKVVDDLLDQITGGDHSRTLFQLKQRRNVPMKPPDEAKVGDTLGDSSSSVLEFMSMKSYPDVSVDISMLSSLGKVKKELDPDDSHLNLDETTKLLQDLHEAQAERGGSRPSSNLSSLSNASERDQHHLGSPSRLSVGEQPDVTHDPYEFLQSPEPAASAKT

[14] = molecular target: Bromodomain-containing protein 7 (Homo sapiens, UniProt Q9NPI1); experiment: Inhibition of human BRD7 (L125 to R254 residues) expressed in mammalian expression system by BROMOscan assay
Sequence of Bromodomain-containing protein 7 (Q9NPI1 whole entry, the tested form may be a part): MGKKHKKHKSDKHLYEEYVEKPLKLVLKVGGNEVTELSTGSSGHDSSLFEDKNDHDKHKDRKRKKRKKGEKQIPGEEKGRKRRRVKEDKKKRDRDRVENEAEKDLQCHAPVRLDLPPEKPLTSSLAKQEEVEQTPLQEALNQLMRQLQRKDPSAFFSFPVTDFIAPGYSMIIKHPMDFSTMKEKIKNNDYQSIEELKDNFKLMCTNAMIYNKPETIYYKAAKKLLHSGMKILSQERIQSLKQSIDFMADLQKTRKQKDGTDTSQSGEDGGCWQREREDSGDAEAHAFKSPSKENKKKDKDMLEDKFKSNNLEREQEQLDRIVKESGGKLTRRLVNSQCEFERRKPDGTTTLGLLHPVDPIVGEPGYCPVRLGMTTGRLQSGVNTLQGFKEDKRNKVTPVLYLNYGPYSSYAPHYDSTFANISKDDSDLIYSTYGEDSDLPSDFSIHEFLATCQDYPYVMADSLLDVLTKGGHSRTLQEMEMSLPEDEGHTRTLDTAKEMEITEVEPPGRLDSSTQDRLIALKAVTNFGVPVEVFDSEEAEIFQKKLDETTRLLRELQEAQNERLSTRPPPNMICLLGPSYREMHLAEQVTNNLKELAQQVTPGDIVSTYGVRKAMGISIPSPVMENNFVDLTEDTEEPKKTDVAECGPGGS

[15] = molecular target: Transcription initiation factor TFIID subunit 1-like (Homo sapiens, UniProt Q8IZX4); experiment: Inhibition of human TAF1L (Q1523 to D1654 residues) expressed in bacterial expression system by BROMOscan assay
Sequence of Transcription initiation factor TFIID subunit 1-like (Q8IZX4 whole entry, the tested form may be a part): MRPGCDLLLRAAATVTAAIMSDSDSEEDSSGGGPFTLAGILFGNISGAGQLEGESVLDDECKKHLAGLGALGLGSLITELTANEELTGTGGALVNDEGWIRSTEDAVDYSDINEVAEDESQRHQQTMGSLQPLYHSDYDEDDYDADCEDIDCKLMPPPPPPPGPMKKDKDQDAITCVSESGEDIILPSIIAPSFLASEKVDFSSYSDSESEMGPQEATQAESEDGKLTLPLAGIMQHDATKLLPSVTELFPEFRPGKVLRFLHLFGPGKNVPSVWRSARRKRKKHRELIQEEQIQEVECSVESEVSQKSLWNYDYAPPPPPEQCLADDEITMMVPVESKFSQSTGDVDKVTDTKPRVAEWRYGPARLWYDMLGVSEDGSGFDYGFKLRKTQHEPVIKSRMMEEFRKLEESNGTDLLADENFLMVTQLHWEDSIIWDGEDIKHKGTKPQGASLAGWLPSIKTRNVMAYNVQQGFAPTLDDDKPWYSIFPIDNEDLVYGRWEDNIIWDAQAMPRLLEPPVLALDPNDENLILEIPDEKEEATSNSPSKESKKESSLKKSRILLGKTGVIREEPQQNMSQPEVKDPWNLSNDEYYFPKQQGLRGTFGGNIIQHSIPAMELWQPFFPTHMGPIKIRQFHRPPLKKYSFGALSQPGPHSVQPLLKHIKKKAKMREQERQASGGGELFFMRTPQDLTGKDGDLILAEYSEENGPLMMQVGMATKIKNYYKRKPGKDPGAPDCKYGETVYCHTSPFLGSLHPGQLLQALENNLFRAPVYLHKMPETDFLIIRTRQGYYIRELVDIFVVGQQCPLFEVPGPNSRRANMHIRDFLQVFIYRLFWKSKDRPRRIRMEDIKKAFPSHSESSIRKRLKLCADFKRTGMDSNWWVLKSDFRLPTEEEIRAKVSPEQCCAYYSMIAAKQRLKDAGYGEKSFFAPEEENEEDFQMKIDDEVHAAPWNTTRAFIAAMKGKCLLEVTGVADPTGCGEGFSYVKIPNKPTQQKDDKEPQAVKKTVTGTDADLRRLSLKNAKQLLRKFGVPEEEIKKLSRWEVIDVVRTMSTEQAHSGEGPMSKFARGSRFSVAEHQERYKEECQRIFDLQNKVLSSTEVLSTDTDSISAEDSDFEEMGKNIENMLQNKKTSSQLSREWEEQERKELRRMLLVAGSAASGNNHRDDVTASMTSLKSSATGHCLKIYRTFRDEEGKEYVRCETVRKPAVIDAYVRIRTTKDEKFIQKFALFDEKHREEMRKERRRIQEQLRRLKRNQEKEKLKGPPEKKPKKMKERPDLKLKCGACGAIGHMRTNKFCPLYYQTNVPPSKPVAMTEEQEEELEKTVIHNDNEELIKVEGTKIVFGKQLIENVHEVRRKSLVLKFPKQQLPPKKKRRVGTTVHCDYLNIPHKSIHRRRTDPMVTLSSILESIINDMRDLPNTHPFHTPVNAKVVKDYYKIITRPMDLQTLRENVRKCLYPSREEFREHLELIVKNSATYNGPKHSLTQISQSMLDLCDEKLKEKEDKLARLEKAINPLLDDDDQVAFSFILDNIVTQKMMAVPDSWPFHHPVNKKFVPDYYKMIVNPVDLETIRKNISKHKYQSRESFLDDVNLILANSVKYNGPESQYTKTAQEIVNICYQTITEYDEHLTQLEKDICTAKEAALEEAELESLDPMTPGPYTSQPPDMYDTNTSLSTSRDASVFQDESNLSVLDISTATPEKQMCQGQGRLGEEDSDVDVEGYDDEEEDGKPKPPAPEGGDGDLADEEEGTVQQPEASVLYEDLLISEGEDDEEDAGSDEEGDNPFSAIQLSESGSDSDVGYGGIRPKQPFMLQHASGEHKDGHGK

[16] = molecular target: Histone acetyltransferase KAT2B (Homo sapiens, UniProt Q92831); experiment: Inhibition of human PCAF (G715 to D831 residues) expressed in mammalian expression system by BROMOscan assay
Mus musculus [17] = experiment: Toxicity in SCID-Beige mouse assessed as body weight loss at 30 mg/kg, po qd for 21 days measured during compound dosing relative to control; type: organism-based; conditions: in vivo, 504 h
OPM-2 [18] = experiment: Antitumor activity against human OPM2 cells xenografted in SCID-Beige mouse assessed as tumor growth inhibition at 30 mg/kg, po qd for 21 days measured twice per week during compound dosing relative to control; type: functional; conditions: OPM-2, po, 504 h, read-out: TGI

Row | Ki [1] | Structure (SMILES) | inhibition in vivo at 150 mg/kg (OPM-2 [2]) | IC50 [3] | Activity (Mus musculus [4]) | IC50 (CREB-binding protein) | IC50 [5] | IC50 [6] | IC50 (Protein polybromo-1) | inhibition in vivo at 100 mg/kg (OPM-2 [7]) | inhibition in vivo at 100 mg/kg (OPM-2 [8]) | IC50 [9] | IC50 [10] | IC50 [11] | MTD [12] | inhibition [13] | IC50 [14] | IC50 [15] | IC50 [16] | Activity (Mus musculus [17]) | inhibition in vivo at 30 mg/kg (OPM-2 [18])
1 | 38 nM | Cc1[nH]c(-c2cc(S(C)(=O)=O)ccc2Oc2ccc(F)cc2F)c2c1C(=O)NCC2 | 68% | > 1000 nM | 1 to 3% | 1000 nM | > 1000 nM | – | – | – | – | – | – | – | – | – | – | – | – | – | –
2 | 280 nM | Cn1cc(-c2cc(S(C)(=O)=O)ccc2Oc2ccc(F)cc2F)c2cc[nH]c(=O)c21 | – | – | – | – | – | > 1000 nM | > 1000 nM | – | – | > 1000 nM | > 1000 nM | > 1000 nM | – | 88% | > 1000 nM | > 1000 nM | – | 1 to 3% | 64%

Row | Structure (SMILES) | Ki [1] | inhibition in vivo at 150 mg/kg (OPM-2 [2]) | IC50 [3] | Activity (Mus musculus [4]) | IC50 (CREB-binding protein) | IC50 [5] | IC50 [6] | IC50 (Protein polybromo-1) | inhibition in vivo at 100 mg/kg (OPM-2 [7]) | inhibition in vivo at 100 mg/kg (OPM-2 [8]) | IC50 [9] | IC50 [10] | IC50 [11] | MTD [12] | inhibition [13] | IC50 [14] | IC50 [15] | IC50 [16] | Activity (Mus musculus [17]) | inhibition in vivo at 30 mg/kg (OPM-2 [18])
3 | Cc1[nH]c(-c2cc(NS(C)(=O)=O)ccc2Oc2ccccc2)c2c1C(=O)CCC2 | 38 nM | – | > 1000 nM | – | 1000 nM | > 1000 nM | 1000 nM | > 1000 nM | 73% | 53% | > 1000 nM | > 1000 nM | > 1000 nM | 100 mg/kg/day | 67% | > 1000 nM | > 1000 nM | > 1000 nM | – | –

— ChEMBL document CHEMBL4038268, “Methylpyrrole inhibitors of BET bromodomains” (Bioorg Med Chem Lett, 2017)
